A short description of assay [1]: reduced viability of SK-BR-3 breast cancer cells – cell-based, 24 h, human, pilot screen (AID 572;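 active = viability at or below 10% of carrier control in both of two separate runs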;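 also: compound exposure lasted between 18 and 24 h rather than exactly 24 h; 100% = carrier-treated control wells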). The settings on record: SK-BR-3 viability, CellTiter-Glo luminescence, at 10 µM, stronger effect = lower value. (ATP-based viability assays read luminescence as a measure of living cells.)
Assay [2] is described as follows: HUVEC growth inhibition – cell-based, human, primary screen (AID 575;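 active = viability at or below 30% in both replicate assays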;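 also: 100% = median of untreated cell wells with 0.1% DMSO on each plate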). Conditions: HUVEC proliferation, CellTiter-Glo luminescence, 72 h; at 10 µM; stronger effect = lower value. Summed up: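 Test system: primary human umbilical vein endothelial cells. Quantity: 1250 cells/well. Compound: single 10 µM dose, 0.1% DMSO, from 5x medium stock. Timing: 72 h treatment at 37 °C. Detection: ATP-based CellTiter-Glo luminescent read. Benchmarks: vehicle and MePR control wells. Format: 384-well plates coated with collagen.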

Assay [3] can be described thus: H69AR cell proliferation blockers – human, duplicate replicates, primary screen (AID 580;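 active = viability at or under a set limit in both replicates, limit being median viability minus 3 SD, cut at about 48% in these data, passing the limit was not always enough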;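 also: 100% = mean luminescence of untreated wells and 0% = no signal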). Conditions: H69AR lung tumor cells viability, ATP luminescence, 72 h; at 10 µM; stronger effect = lower value.
The nature of assay [4]: MRP1 drug-resistance reversers in H69AR cells – cell-based, doxorubicin co-treatment, pilot screen (AID 601;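 active = viability loss from added drug above about 55%, and viability with drug at most 40%, in both replicates, limit read from the data, passing the limit was not always enough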). The settings on record: CellTiter-Glo, 72 h, at 10 µM; for differential viability (reversal): stronger effect = higher value.
The nature of assay [5]: yeast transport mutant growth inhibition pilot in 384-well plates, post-Golgi transport modulator project (AID 636; in the data active = inhibition above about 31%). The settings on record: absorbance 615 nm, about 18 h, stronger effect = higher value.
Assay [6] can be described thus: growth suppression of yeast trafficking mutant, preliminary HTS, modulators of trafficking downstream of Golgi apparatus project, 1536-format plate, OD 615 nm (AID 637). The settings on record: yeast transport mutant growth, absorbance 615 nm, 18 h; stronger effect = higher value.
Setting [7] is: H69AR cells + 2 uM doxorubicin, measured here: viability with 2 uM doxorubicin, stronger effect = lower value.
Where [8] appears, read: H69AR cells, compound alone cytotoxicity.

SMILES strings stand for the structures. Active and inactive are the calls of the source. Rule as the data show it, unless noted: active = inhibition above about 30%; inactive = the rest.

With `COc1ccc(Nc2nc(-c3sc(N)nc3C)cs2)cc1`, the viability was 93% (inactive) in assay [1]; 92.9% (inactive) in assay [2]; 80.2% (inactive) in assay [3]; 85.3% in assay [4] (setting [7]); 80.2% in assay [4] (setting [8]). For the same compound, the differential viability (reversal) in assay [4] (H69AR cells + 2 uM doxorubicin) is -5.13% (inactive). The inhibition in assay [5] is -8.24% (inactive); in assay [6], 0.73% (inactive).

`CCc1nn(CC(=O)N2CCN(Cc3ccc4c(c3)OCO4)CC2)c(=O)c2cc3occc3n12`: the viability in assay [1] is 87% (inactive); in assay [2] it was 100% (inactive); in assay [3] it was 91.8% (inactive); in assay [4] (setting [7]) it was 94.2%; in assay [4] (setting [8]) it was 91.8%. Further, in assay [4] (H69AR cells + 2 uM doxorubicin), the differential viability (reversal) is -2.36% (inactive). Moreover, the inhibition is 0.14% (inactive) in assay [5] and -4.55% (inactive) in assay [6].

Regarding `Cc1ccc2c(c1)NC(=O)C(CC(=O)NCCCN1CCN(c3cc(Cl)ccc3C)CC1)O2` (centres undefined), the viability in assay [1] was 75.5% (inactive); in assay [2], 1.67% (active); in assay [3] it was 22.9% (active); in assay [4] (setting [7]) it was 40.7%; in assay [4] (setting [8]) it was 22.9%. In addition, the differential viability (reversal) in assay [4] (H69AR cells + 2 uM doxorubicin) is -17.8% (inactive). For the same compound, the figures for the inhibition in assay [5] and in assay [6] were 3.07% (inactive) and 0.98% (inactive), respectively.

In the case of `Cc1c(Cl)cccc1Nc1ccccc1C(=O)O`, the viability was 108% (inactive) in assay [1]; 56.7% (inactive) in assay [2]; 111% (inactive) in assay [3]; 102% in assay [4] (setting [7]); 111% in assay [4] (setting [8]). The differential viability (reversal) in assay [4] (H69AR cells + 2 uM doxorubicin) is 9% (inactive). In addition, the inhibition in assay [5] was -1.17% (inactive); in assay [6], 5.33% (inactive).

On to `Cc1cc(C)cc(N2C(=O)C3C4C=CC(C4)C3C2=O)c1` (centres undefined), for which the viability in assay [1] was 100% (inactive); in assay [2] it was 109% (inactive); in assay [3], 93% (inactive); in assay [4] (setting [7]), 85%; in assay [4] (setting [8]), 93%. The differential viability (reversal) in assay [4] (H69AR cells + 2 uM doxorubicin) was 7.94% (inactive). In addition, the inhibition is -3.15% (inactive) in assay [5] and 2.36% (inactive) in assay [6].

As for `O=C(NCCCN1CCCC1=O)c1ccc2c(=O)n(Cc3ccco3)c(=S)[nH]c2c1`, the viability in assay [1] is 97% (inactive); in assay [2], 105% (inactive); in assay [3], 99.6% (inactive); in assay [4] (setting [7]) it was 91.7%; in assay [4] (setting [8]), 99.6%. Moreover, in assay [4] (H69AR cells + 2 uM doxorubicin), the differential viability (reversal) is 7.89% (inactive). Also, the results for the inhibition in assay [5] and in assay [6] were 1.95% (inactive) and 10.5% (inactive), respectively.

As for `CC1(C)CC(=O)C(CC(=O)NC(=O)NCc2ccccc2)=C(O)C1`, the viability in assay [1] is 114% (inactive); in assay [2], 81.9% (inactive); in assay [3], 105% (inactive); in assay [4] (setting [7]), 94.7%; in assay [4] (setting [8]) it was 105%. The differential viability (reversal) in assay [4] (H69AR cells + 2 uM doxorubicin) was 9.89% (inactive). For the same compound, the inhibition in assay [5] is -4.52% (inactive); in assay [6] it was -10% (inactive).

`O=C1NC(=O)C(CC(=O)N(c2ccccc2)C2(C(=O)NC3CCCC3)CCCCC2)N1` (centres undefined): the viability in assay [1] was 99% (inactive); in assay [2] it was 100% (inactive); in assay [3] it was 97.2% (inactive); in assay [4] (setting [7]), 88.9%; in assay [4] (setting [8]), 97.2%. Further, the differential viability (reversal) in assay [4] (H69AR cells + 2 uM doxorubicin) was 8.26% (inactive). Also, the inhibition in assay [5] was -8.36% (inactive); in assay [6] it was 4.36% (inactive).

In the case of `CNC(=O)OC(C)CNS(=O)(=O)c1ccc(C)cc1` (centres undefined), the viability was 60% (inactive) in assay [1]; 106% (inactive) in assay [2]; 97% (inactive) in assay [3]; 90.8% in assay [4] (setting [7]); 97% in assay [4] (setting [8]). In addition, the differential viability (reversal) in assay [4] (H69AR cells + 2 uM doxorubicin) is 6.22% (inactive). Also, the inhibition in assay [5] is -7.4% (inactive); in assay [6], 0.55% (inactive).

As for `COC(=O)CN(Cc1ccco1)S(=O)(=O)c1ccccc1`, the viability in assay [1] was 98% (inactive); in assay [2] it was 102% (inactive); in assay [3], 77.6% (inactive); in assay [4] (setting [7]), 80.9%; in assay [4] (setting [8]), 77.6%. Also, the differential viability (reversal) in assay [4] (H69AR cells + 2 uM doxorubicin) was -3.33% (inactive). Further, the inhibition was -2.67% (inactive) in assay [5] and -0.91% (inactive) in assay [6].

For the compound `COCCn1c(C)cc(C(=O)COC(=O)c2ccc(N3CCCC3=O)cc2)c1C`, the viability in assay [1] is 95% (inactive); in assay [2], 88.4% (inactive); in assay [3] it was 92.3% (inactive); in assay [4] (setting [7]), 83.4%; in assay [4] (setting [8]) it was 92.3%. The differential viability (reversal) in assay [4] (H69AR cells + 2 uM doxorubicin) was 8.88% (inactive). The inhibition in assay [5] is -4.8% (inactive); in assay [6], 2.18% (inactive).

With `COCCn1nnnc1C(c1ccccc1OC)N1CCc2ccccc2C1` (centres undefined), the viability was 119% (inactive) in assay [1]; 103% (inactive) in assay [2]; 82.1% (inactive) in assay [3]; 88.8% in assay [4] (setting [7]); 82.1% in assay [4] (setting [8]). In addition, the differential viability (reversal) in assay [4] (H69AR cells + 2 uM doxorubicin) is -6.74% (inactive). For the same compound, the inhibition in assay [5] is -8.24% (inactive); in assay [6] it was -6.36% (inactive).

For `C=CCNC(=O)C1CC(=O)N(c2ccc(OCC(=O)Nc3ccc(OC)cc3)cc2)C1` (centres undefined), the viability was 99% (inactive) in assay [1]; 112% (inactive) in assay [2]; 108% (inactive) in assay [3]; 103% in assay [4] (setting [7]); 108% in assay [4] (setting [8]). Besides, the differential viability (reversal) in assay [4] (H69AR cells + 2 uM doxorubicin) is 5.12% (inactive). The inhibition in assay [5] is -0.81% (inactive); in assay [6], -0.18% (inactive).

For `Cc1ccc2nc(-c3ccc(S(=O)(=O)N4CCOCC4)cc3)cn2c1`, the viability is 138% (inactive) in assay [1]; 108% (inactive) in assay [2]; 105% (inactive) in assay [3]; 98.5% in assay [4] (setting [7]); 105% in assay [4] (setting [8]). In assay [4] (H69AR cells + 2 uM doxorubicin), the differential viability (reversal) is 6.21% (inactive). Further, the inhibition in assay [5] was -1.17% (inactive); in assay [6], -1.48% (inactive).

Turning to `CC(C)Cc1ccc(C(C)C(=O)O)cc1` (centres undefined), the viability was 99% (inactive) in assay [1]; 84.3% (inactive) in assay [2]; 97.8% (inactive) in assay [3]; 92.3% in assay [4] (setting [7]); 97.8% in assay [4] (setting [8]). Further, the differential viability (reversal) in assay [4] (H69AR cells + 2 uM doxorubicin) is 5.44% (inactive). Also, the inhibition was -1.95% (inactive) in assay [5] and 7.17% (inactive) in assay [6].

With `C/C(Cl)=C\Cn1c(NCCc2ccccc2)nc2c1c(=O)n(C)c(=O)n2C`, the viability in assay [1] is 86% (inactive); in assay [2], 78.7% (inactive); in assay [3], 76% (inactive); in assay [4] (setting [7]), 66.6%; in assay [4] (setting [8]), 76%. Besides, the differential viability (reversal) in assay [4] (H69AR cells + 2 uM doxorubicin) is 9.38% (inactive). Also, the inhibition is -7.97% (inactive) in assay [5] and 2.17% (inactive) in assay [6].

Take `Cc1c(NC(=O)c2nn(C)c(=O)c3ccccc23)c(=O)n(-c2ccccc2)n1C`: the viability in assay [1] was 94% (inactive); in assay [2], 108% (inactive); in assay [3], 97.9% (inactive); in assay [4] (setting [7]), 89.1%; in assay [4] (setting [8]) it was 97.9%. In assay [4] (H69AR cells + 2 uM doxorubicin), the differential viability (reversal) was 8.84% (inactive). The inhibition in assay [5] was -1.92% (inactive); in assay [6], -8.06% (inactive).

Turning to `C=CCn1c(SCC(=O)Nc2ccccc2OC)nnc1-c1ccccn1`, the viability in assay [1] is 84% (inactive); in assay [2], 92.4% (inactive); in assay [3], 27.6% (active); in assay [4] (setting [7]), 65.9%; in assay [4] (setting [8]), 27.6%. Further, the differential viability (reversal) in assay [4] (H69AR cells + 2 uM doxorubicin) is -38.3% (inactive). Also, the inhibition in assay [5] was -3.78% (inactive); in assay [6] it was -4.36% (inactive).

For orientation: viability means a read-out of living cells in per cent, often relative to untreated cells. What is called inhibition is the relative decrease from the control value, in per cent.

These data come from PubChem BioAssay.
